ChEMBL document CHEMBL1156585, “New NSAIDs-NO hybrid molecules with antiproliferative properties on human prostatic cancer cell lines” (Bioorg Med Chem Lett, 2008)
Calls of active or inactive are those of the source. No cut-off for these calls is given here.

Columns and labels:
Blood [1] = test: Induction of profen release in human whole blood at 10 uM after 22 hrs by HPLC; type: functional
Outline: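 Same blood pool as the COX inhibition runs. Compound incubated 22 h, then the free profen released was measured as a percentage ratio.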

PC-3 [2] = test: Antiproliferative activity against human PC3 cells after 72 hrs by MTT assay; type: functional, cell-based; conditions: PC-3, 72 h
Outline: (§1)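 PC3 prostate cancer cells kept in RPMI 1640 with 10% fetal calf serum at 37 °C, 5% CO₂. Seeded at 1.8 × 10⁴ cells/well, grown 3 days, then serum-starved 24 h to synchronize. Exposed to compounds at 1, 10, 50 and 100 µM (as solubility allows) in <0.1% DMSO for 72 h. Growth read by colorimetric MTT test.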

[3] = target: Prostaglandin G/H synthase 1 (Homo sapiens, UniProt P23219); test: Inhibition of COX1 in human whole blood; type: tissue-based
Prostaglandin G/H synthase 1, sequence (P23219 whole entry): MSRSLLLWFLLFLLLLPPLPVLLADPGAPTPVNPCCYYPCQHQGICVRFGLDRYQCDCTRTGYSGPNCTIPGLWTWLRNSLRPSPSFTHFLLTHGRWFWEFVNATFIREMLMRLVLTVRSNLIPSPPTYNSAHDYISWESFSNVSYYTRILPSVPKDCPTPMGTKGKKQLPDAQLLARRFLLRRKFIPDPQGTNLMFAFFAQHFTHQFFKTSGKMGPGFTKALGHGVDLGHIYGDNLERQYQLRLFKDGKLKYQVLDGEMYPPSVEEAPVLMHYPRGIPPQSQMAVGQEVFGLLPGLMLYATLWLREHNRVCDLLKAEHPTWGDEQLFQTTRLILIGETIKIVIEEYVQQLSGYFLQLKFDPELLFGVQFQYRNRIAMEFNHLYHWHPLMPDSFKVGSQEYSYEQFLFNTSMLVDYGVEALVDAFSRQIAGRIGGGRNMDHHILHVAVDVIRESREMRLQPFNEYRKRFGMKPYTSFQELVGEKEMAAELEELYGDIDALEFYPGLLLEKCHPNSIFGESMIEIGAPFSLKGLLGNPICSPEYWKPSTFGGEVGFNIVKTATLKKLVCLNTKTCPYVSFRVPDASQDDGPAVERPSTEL

[4] = target: T1, Prostaglandin G/H synthase 2 (Homo sapiens, UniProt P35354); test: Inhibition of COX2 in human whole blood; type: tissue-based
T1 sequence (P35354 whole entry): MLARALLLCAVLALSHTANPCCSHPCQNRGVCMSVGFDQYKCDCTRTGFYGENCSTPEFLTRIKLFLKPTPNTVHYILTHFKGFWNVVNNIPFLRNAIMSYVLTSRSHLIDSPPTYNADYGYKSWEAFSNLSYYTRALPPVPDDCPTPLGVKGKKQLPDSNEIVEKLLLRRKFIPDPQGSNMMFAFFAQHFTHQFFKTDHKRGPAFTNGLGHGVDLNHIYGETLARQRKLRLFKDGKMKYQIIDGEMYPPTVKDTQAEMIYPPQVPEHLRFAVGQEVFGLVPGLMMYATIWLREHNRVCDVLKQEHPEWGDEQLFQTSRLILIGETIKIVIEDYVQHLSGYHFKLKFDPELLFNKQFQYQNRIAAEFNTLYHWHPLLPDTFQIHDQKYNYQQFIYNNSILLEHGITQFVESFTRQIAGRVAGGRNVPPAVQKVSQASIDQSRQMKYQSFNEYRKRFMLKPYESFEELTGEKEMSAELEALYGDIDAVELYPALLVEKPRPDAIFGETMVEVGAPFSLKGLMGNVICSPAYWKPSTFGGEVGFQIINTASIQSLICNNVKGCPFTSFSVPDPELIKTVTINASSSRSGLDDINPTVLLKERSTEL

PC-3 [5] = test: Antiproliferative activity against human PC3 cells at 100 uM after 72 hrs by MTT assay; type: functional; conditions: PC-3, 72 h; outline: as §1
Blood [6] = test: Induction of nitric oxide release in human whole blood after 6 hrs by EPR spectroscopy; type: functional, tissue-based

| IC50 (PC-3 [2]) | IC50 [3] | IC50 [4] | Structure (SMILES) | Activity (Blood [1]) | inhibition at 100 µM (PC-3 [5]) | Activity (Blood [6]) |
| --- | --- | --- | --- | --- | --- | --- |
| 48 µM | 123 µM | 45 µM | CC(COC(=O)C(C)c1ccc2c(c1)[nH]c1ccc(Cl)cc12)O[N+](=O)[O-] (stereo not drawn) | 100% |  |  |
| 48 µM | 110 µM | 65 µM | CC(C(=O)OCCO[N+](=O)[O-])c1ccc2c(c1)[nH]c1ccc(Cl)cc12 (stereo not drawn) | 88% |  |  |
|  | 0.56 µM | 2.75 µM | CC(C(=O)O)c1ccc(C(=O)c2cccs2)cc1 (stereo not drawn) [SUPROFEN] |  | 0% |  |
|  | 0.58 µM | 5.8 µM | CC(C(=O)OCCO[N+](=O)[O-])c1ccc(C(=O)c2cccs2)cc1 (stereo not drawn) | 46% | 7% |  |
|  | 0.58 µM | 0.74 µM | CC(C(=O)OCC(CO[N+](=O)[O-])O[N+](=O)[O-])c1cccc(C(=O)c2ccccc2)c1 (stereo not drawn) | 79% | 21% |  |
|  | 0.6 µM | 0.73 µM | CC(COC(=O)C(C)c1cccc(C(=O)c2ccccc2)c1)O[N+](=O)[O-] (stereo not drawn) | 70% | 26% | Active |
|  |  |  | CC(C(=O)O)c1ccc2c(c1)[nH]c1ccc(Cl)cc12 (stereo not drawn) [CARPROFEN] |  | 5% |  |
|  | 0.48 µM | 2.7 µM | CC(C(=O)OCC(CO[N+](=O)[O-])O[N+](=O)[O-])c1ccc(C(=O)c2cccs2)cc1 (stereo not drawn) | 73% | 33% |  |
|  | 0.45 µM | 0.77 µM | CC(C(=O)OCCO[N+](=O)[O-])c1cccc(C(=O)c2ccccc2)c1 (stereo not drawn) | 73% | 26% |  |
|  | 0.57 µM | 4.56 µM | CC(COC(=O)C(C)c1ccc(C(=O)c2cccs2)cc1)O[N+](=O)[O-] (stereo not drawn) | 86% | 13% |  |
|  |  |  | CC(C(=O)O)c1cccc(C(=O)c2ccccc2)c1 (stereo not drawn) [KETOPROFEN] |  | 0% |  |
